Source: PubChem BioAssay (several laboratories)
PPC-1+TRAIL kill – kills PPC-1 cancer cells in the presence of TRAIL; 0.41% of 220,000 active; cell killing (% activity), % at 4 µM or 5 µM; AID 1443; PPC-1 cells + TRAIL, ATPLite viability luminescence;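 active = cell killing above 50% in the first pass at 4 µM, then a duplicate retest at 5 µM averaging 50% or more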;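 note: plate controls were cells with TRAIL plus DMSO for no effect and medium-only wells lacking cells for full effect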
STAT3 act – STAT3 signaling activation; U3A cells, IL-6 STAT3-luciferase reporter, luminescence; 100% = signal with IL-6 EC80 alone; activation (% of control), % at 5.6 µM; 0.91% of 190,000 active;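 active = activation above the screen-wide mean of compound activation plus 3 SD, cut at about 130% in these data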;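 note: 0% = background luminescence of wells with medium and substrate only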
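Test system: human U3A cells carrying STAT3-luciferase construct; control set: IL-6-only wells as 100% reference; timing: compound pre-incubation 1 h before IL-6, then 6 h stimulation at 37 °C; also added: IL-6 stimulus at 33 ng/mL final; evaluation: % activation versus median of IL-6-stimulated wells; detection: reporter luminescence signal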
STAT3 blocker – STAT3 signaling inhibition; U3A cells, IL-6 STAT3-luciferase reporter, luminescence; host cell line lacks STAT1; inhibition, % at 5.5 µM; 0.89% of 190,000 active; AID 862;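 active = inhibition above the mean inhibition across all screened compounds plus 3 SD, cut at about 44% in these data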;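 note: 0% = DMSO only wells and 100% = 100 µM nifuroxazide control wells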
TRAIL sens C8 – caspase-8 TRAIL sensitization. NB7+C8 cells + TRAIL, ATPlite viability luminescence. inhibition (viability loss, TRAIL sensitization), % at 10 µM. 1% of 360,000 active;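 active = compounds causing at least 50% loss of cell viability in the single-dose screen, relative to plate controls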
STAT1 inh – inhibitors of IFN-gamma induced STAT1 signaling; NIH 3T3 STAT1-luciferase reporter, luminescence; inhibition, % at 5.5 µM; 0.35% of 200,000 active;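 active = inhibition above a set limit, the mean inhibition across all tested compounds plus 3 SD, cut at about 34% in these data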;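 note: 0% = IFN-gamma with DMSO and 100% = IFN-gamma with 300 µM nifuroxazide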
PPC-1 tox – kills PPC-1 cells. shares compounds with PPC-1+TRAIL kill. PPC-1 viability, ATPlite luminescence, overnight. cytotoxicity, % at 5 µM. 50% of 1,200 active. AID 1447;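 active = reconfirmed compounds whose average cytotoxicity reaches 50% or more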;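 note: 0% = DMSO-treated cells and 100% = wells holding medium but no cells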
Starred values were filed as active, the others as inactive. Shown are actives, neighbours in structure and some others; about 1.8% of the full set was active somewhere.

Results for CCOc1ccc(-c2ccc(SCC(=O)Nc3nnc(CC)s3)nn2)cc1 ?
PPC-1+TRAIL kill: 69.8*; STAT3 act: 77.1; STAT3 blocker: 30.7; TRAIL sens C8: 67.1*; STAT1 inh: -16.8; PPC-1 tox: 67.7*

What do the screens show for `Clc1ccc(OCc2nc3ccccc3[nH]2)cc1`?
PPC-1+TRAIL kill: 33.0; STAT3 act: 86.6; STAT3 blocker: 20.2; TRAIL sens C8: 36.7; STAT1 inh: -51.2; PPC-1 tox: 36.4

Results for COc1cccc(C(=O)O/N=C(\N)c2ccc(C)cc2)c1 ?
TRAIL sens C8: 39.0

Results for Cc1ccc(OCc2nc3ccccc3[nH]2)cc1 ?
PPC-1+TRAIL kill: 48.9; STAT3 act: 73.6; STAT3 blocker: 32.0; TRAIL sens C8: 30.2; STAT1 inh: -53.3; PPC-1 tox: 42.6

How did CCOC(=O)/C(C#N)=C/C=C1/C=CC=CN1C do in these assays?
PPC-1+TRAIL kill: -20.2; TRAIL sens C8: 4.0

How did COC(=O)c1sccc1-n1cc2c(c1-c1ccccc1)c(=O)n(C)c(=O)n2C do in these assays?
TRAIL sens C8: -19.4

How did O=C(Nc1ccccc1C(=O)NCCc1ccccc1)c1cnccn1 do in these assays?
TRAIL sens C8: 0.2

What do the screens show for `CC(C)(C)c1ccc(CC(=O)N2CCC2(C)C(=O)NS(=O)(=O)c2ccc(Cl)s2)cc1` (stereo not given)?
TRAIL sens C8: -4.8

Results for COc1ccc(NC(=O)/C(C#N)=C\c2ccc(N3CCOCC3)o2)cc1 ?
PPC-1+TRAIL kill: 55.3*; STAT3 act: 83.8; STAT3 blocker: 22.9; TRAIL sens C8: 65.2*; STAT1 inh: -30.5; PPC-1 tox: 57.5*

What do the screens show for `O=c1c(=O)n(CCO)n(CCO)c(=O)n1CCO`?
TRAIL sens C8: -3.0

What do the screens show for `COc1ccc(/C(C)=N/N2C(=O)c3ccccc3NC2c2ccc(O)c(OC)c2)cc1` (stereo not given)?
PPC-1+TRAIL kill: 17.1; TRAIL sens C8: 4.1; STAT1 inh: -14.3

What do the screens show for `COc1ccc(S(=O)(=O)N(C)CC(=O)N2CCCCCC2)cc1`?
TRAIL sens C8: -14.5

What do the screens show for `CN(C)c1ncnc2c1ncn2C1OC(CO)C(O)C1O` (stereo not given)?
PPC-1+TRAIL kill: 43.5; STAT3 act: 67.0; STAT3 blocker: 43.6*; TRAIL sens C8: 69.4*; STAT1 inh: 61.8*; PPC-1 tox: 44.0

How did CCCCOC(=O)Nc1ccc(S(=O)(=O)Nc2onc(C)c2C)cc1 do in these assays?
TRAIL sens C8: -12.1

Results for Cc1ccc(/C=C/c2nc3ccccc3c(=O)[nH]2)cc1 ?
PPC-1+TRAIL kill: 93.2*; TRAIL sens C8: 93.0*; PPC-1 tox: 91.6*

Results for Cn1cc(C(=O)C(=O)N2CCCc3ccccc32)c2ccccc21 ?
STAT3 act: 86.6; STAT3 blocker: 22.7; TRAIL sens C8: 2.6; STAT1 inh: 6.1

How did CCOC(=O)c1ccccc1NC(=O)CSc1ccc(-c2cccnc2)nn1 do in these assays?
PPC-1+TRAIL kill: -0.6; STAT3 act: 100.9; STAT3 blocker: 3.7; TRAIL sens C8: -1.0; STAT1 inh: 16.8; PPC-1 tox: -5.8

Results for C=CCc1cccc2cc(C(=O)O)c(=O)oc12 ?
PPC-1+TRAIL kill: -14.3; STAT3 act: 116.1; STAT3 blocker: -12.1; TRAIL sens C8: -15.5; STAT1 inh: 1.7

How did CC(C)c1ccc(NC(=O)c2cc(-c3cc(F)ccc3OCC3CCCO3)n[nH]2)cc1 (stereo not given) do in these assays?
TRAIL sens C8: 19.8

Results for CCCn1c(N)c(C(=O)CSc2nnc(Cc3ccccc3)o2)c(=O)n(C)c1=O ?
PPC-1+TRAIL kill: 12.8; STAT3 act: 67.3; STAT3 blocker: 41.3; TRAIL sens C8: 4.4; STAT1 inh: 23.5; PPC-1 tox: 8.3

What do the screens show for `c1ccc2nc(-c3nc4ccccc4[nH]3)ccc2c1`?
PPC-1+TRAIL kill: 87.2*; STAT3 act: 34.5; STAT3 blocker: 82.6*; TRAIL sens C8: 90.2*; STAT1 inh: 38.8*; PPC-1 tox: 83.8*

What do the screens show for `COc1ccc(S(=O)(=O)N(C)CC(=O)N2CCC(C(N)=O)CC2)cc1`?
PPC-1+TRAIL kill: 5.8; STAT3 act: 96.4; STAT3 blocker: 3.8; TRAIL sens C8: -9.9; STAT1 inh: -9.4; PPC-1 tox: 11.9

How did CCOC(=O)N1C(=O)NC(=O)C1c1ccc(Cl)cc1 (stereo not given) do in these assays?
TRAIL sens C8: -7.4

Results for C=CCNC(=O)/C(=C/c1cn(-c2ccccc2)nc1-c1cccc([N+](=O)[O-])c1)NC(=O)c1ccccc1 ?
PPC-1+TRAIL kill: 26.1; STAT3 act: 93.2; STAT3 blocker: 4.1; TRAIL sens C8: 15.4; STAT1 inh: 2.4

How did O=C(COC(=O)c1cnc(Cl)c(Cl)c1)NC1CCCC1 do in these assays?
TRAIL sens C8: -17.0

Results for Cc1cccc(NC(=O)c2onc3c2CCCC3)c1C ?
PPC-1+TRAIL kill: -4.2; STAT3 act: 111.8; STAT3 blocker: -9.5; TRAIL sens C8: 21.5; STAT1 inh: -45.3

How did Cc1ccc(NC(=O)c2cc3ccccc3o2)cc1S(=O)(=O)N(C)C do in these assays?
PPC-1+TRAIL kill: 49.5; STAT3 act: 93.3; STAT3 blocker: 8.3; TRAIL sens C8: 66.9*; STAT1 inh: -46.8; PPC-1 tox: 46.2

Results for CN(C(=O)c1ccc2c(c1)OCO2)C1(C(=O)NC2CCCC2)CCCCC1 ?
PPC-1+TRAIL kill: 5.9; STAT3 act: 96.8; STAT3 blocker: 10.1; TRAIL sens C8: -6.4; STAT1 inh: -1.6; PPC-1 tox: 2.1

What do the screens show for `COc1ccc(NC(=O)COc2ccc(-c3nn(C)c(=O)c4ccccc34)cc2)cc1`?
PPC-1+TRAIL kill: 7.5; STAT3 act: 94.0; STAT3 blocker: 13.8; TRAIL sens C8: 4.9; STAT1 inh: -8.8

Results for COc1ccc(-c2cc3ncc(-c4ccccc4)c(N)n3n2)cc1 ?
PPC-1+TRAIL kill: 40.6; STAT3 act: 92.3; STAT3 blocker: 17.3; TRAIL sens C8: 61.9*; STAT1 inh: -60.8; PPC-1 tox: 51.6*

What do the screens show for `CC1CCC2C(=O)N(c3cc(Cl)ccc3OC(=O)c3ccco3)C(=O)C2C1` (stereo not given)?
TRAIL sens C8: -13.3

How did C[C@@H]1CCCCO[C@H](CN(C)C(=O)Cc2ccccc2)[C@@H](C)CN([C@H](C)CO)C(=O)c2cc(N(C)C)ccc2O1 do in these assays?
TRAIL sens C8: 16.5

What do the screens show for `CC(C)CCNC(=O)c1cccc(S(=O)(=O)N2CCc3ccccc32)c1`?
PPC-1+TRAIL kill: 1.7; STAT3 act: 99.1; STAT3 blocker: 4.5; TRAIL sens C8: 0.9; STAT1 inh: -0.6

How did O=C(NNS(=O)(=O)c1ccccc1)C1CCCCC1 do in these assays?
TRAIL sens C8: -4.4
